In ChEMBL document CHEMBL3797089, “Morusin Induces TRAIL Sensitization by Regulating EGFR and DR5 in Human Glioblastoma Cells” (J Nat Prod, 2016):
Calls of active or inactive are those of the source. The rule behind the calls is not given here.

Legend:
[1] = tested on: U-87 MG; experiment: Effect on cIAP1 expression in human U87MG cells at 25uM after 3 to 18 hrs by Western blot analysis; type: functional, cell-based; settings: U-87MG ATCC
How it was run: (§1)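 Time course: U87MG and U373MG cells held at 25 μM morusin for the times indicated. Extracts immunoblotted (cIAP1 or DR5), with β-actin as loading control.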

[2] = tested on: U-87 MG; experiment: Induction of DR5 mRNA expression in human U87MG cells at 25 uM after 24 hrs by RT-qPCR analysis; type: functional, cell-based; settings: U-87MG ATCC
How it was run: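 U87MG held at 25 μM morusin for the times indicated. Total RNA extracted; 1 μg reverse transcribed; DR5 mRNA measured by RT-qPCR against GAPDH. Mean ± SD.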

[3] = tested on: U-87 MG; experiment: Induction of apoptosis in human U87MG cells assessed as increase in cleaved caspase 3 levels at 2.5 uM after 24 hrs by Western blot analysis in presence of TRAIL; type: functional, cell-based; settings: U-87MG ATCC
How it was run: (§2)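 U87MG and T98G given TRAIL 25 ng/mL plus morusin 2.5 μM together for 24 h; single-agent arms used TRAIL 50 ng/mL or morusin 5 μM. Lysates immunoblotted for cleaved caspase 3, 8, 9 and cleaved PARP, with β-actin as internal control.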

[4] = tested on: U373 MG; experiment: Effect on cIAP1 expression in human U373MG cells at 25 uM after 3 to 18 hrs by Western blot analysis; type: functional, cell-based; settings: U-373MG ATCC; how it was run: as §1
[5] = Reduction of XIAP mRNA expression in human U87MG cells at 25 uM by RT-qPCR analysis; type: functional, cell-based; settings: U-87MG ATCC, TDE = time-dependent effect
How it was run: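 U87MG cells were exposed to 25 μM morusin over a time course. Total RNA (1 μg) was reverse transcribed, and XIAP and survivin transcripts were measured by RT-qPCR against GAPDH. Results are mean ± SD from at least three independent experiments.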

[6] = tested on: U-87 MG; experiment: Induction of apoptosis in human U87MG cells assessed as increase in cleaved caspase 8 levels at 2.5 uM after 24 hrs by Western blot analysis in presence of TRAIL; type: functional, cell-based; settings: U-87MG ATCC; how it was run: as §2
[7] = tested on: LN-18; experiment: Effect on DcR2 expression in human LN18 cells upto 25 uM after 24 hrs by Western blot analysis; type: functional, cell-based
How it was run: (§3)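 Cells exposed to a range of morusin concentrations for 24 h. Cell extracts immunoblotted for DR4, DR5, DcR1 and DcR2, with β-actin as internal control and HRP-conjugated secondary antibodies (1:5000).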

[8] = Reduction of survivin expression in human U373MG cells after 24 hrs by Western blot analysis; type: functional, cell-based; settings: U-373MG ATCC
How it was run: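 U87MG (MEM) and U373MG (RPMI) cells were given graded morusin concentrations for 24 h. Whole-cell extracts were immunoblotted for anti-apoptotic proteins, with β-actin as loading control.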

[9] = tested on: U-251; experiment: Induction of DR4 expression in human U251MG cells at 25 uM after 24 hrs by FITC-conjugated flow cytometric analysis; type: functional, cell-based
How it was run: (§4)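 Cells given 25 μM morusin for 24 h, then stained on ice for 30 min with 0.5 μg/mL FITC-conjugated anti-DR4, anti-DR5 or isotype IgG in FACS buffer. Surface expression read by flow cytometry.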

[10] = Reduction of XIAP expression in human U373MG cells at 25 uM by Western blot analysis; type: functional, cell-based; settings: U-373MG ATCC, TDE = time-dependent effect
How it was run: (§5)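 Time course: U87MG and U373MG cells were exposed to 25 μM morusin for the indicated times. Whole-cell extracts were Western blotted, with β-actin as internal control.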

[11] = tested on: U373 MG; experiment: Induction of DR5 expression in human U373MG cells at 25 uM after 24 hrs by FITC-conjugated flow cytometric analysis; type: functional, cell-based; settings: U-373MG ATCC; how it was run: as §4
[12] = tested on: T98G; experiment: Induction of apoptosis in human T98G cells assessed as apoptic cells at 20 uM after 24 hrs by V-FITC/propidium iodide staining based flow cytometric analysis in presence of TRAIL; type: functional, cell-based
How it was run: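 (2–3) × 10^5 cells/well given TRAIL 50 ng/mL with morusin 20 μM for 24 h. Annexin V-FITC/PI double staining, flow cytometry; annexin V-positive cells counted as apoptotic. Mean ± SD, t-test against mock.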

[13] = tested on: T98G; experiment: Induction of apoptosis in human T98G cells assessed as increase in cleaved caspase 8 levels at 2.5 uM after 24 hrs by Western blot analysis in presence of TRAIL; type: functional, cell-based; how it was run: as §2
[14] = tested on: U-87 MG; experiment: Effect on DcR2 expression in human U87MG cells upto 25 uM after 24 hrs by Western blot analysis; type: functional, cell-based; settings: U-87MG ATCC; how it was run: as §3
[15] = Reduction of XIAP expression in human U87MG cells at 25 uM by Western blot analysis; type: functional, cell-based; settings: U-87MG ATCC, TDE = time-dependent effect; how it was run: as §5
[16] = molecular target: Signal transducer and activator of transcription 3 (Homo sapiens) (UniProt P40763); experiment: Inhibition of STAT3 phosphorylation in human U87MG cells measured up to 25 uM after 24 hrs by Western blot analysis; type: cell-based; settings: U-87MG ATCC
How it was run: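 Cells grown in MEM (U87MG) or RPMI (U373MG) with 10% FBS, 5% CO2, 37 °C. Treated for 24 h with the indicated concentrations of morusin (DMSO stock). Whole-cell lysates immunoblotted for phosphorylated and total proteins, with β-actin as internal control.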

[17] = tested on: U373 MG; experiment: Effect on DR4 expression in human U373MG cells upto 25 uM after 24 hrs by Western blot analysis; type: functional, cell-based; settings: U-373MG ATCC; how it was run: as §3
[18] = tested on: U373 MG; experiment: Induction of DR4 expression in human U373MG cells at 25 uM after 24 hrs by FITC-conjugated flow cytometric analysis; type: functional, cell-based; settings: U-373MG ATCC; how it was run: as §4
[19] = Cytotoxicity against human U138MG cells assessed as reduction in cell viability after 24 hrs by MTT assay; type: functional, cell-based; settings: U138-MG
How it was run: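 Seeded 3–5 × 10^3 cells/well, treated the next day with a range of morusin (DMSO stock) for 24 h, 37 °C, 5% CO2. Then fresh medium with 1 mg/mL MTT for 2 h at 37 °C, lysis buffer overnight at 37 °C, OD 570 nm. Mean ± SD from at least three independent experiments in triplicate.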

[20] = Cytotoxicity against human U87MG cells assessed as reduction in cell viability measured up to 20 uM after 24 hrs by MTT assay in presence of TRAIL; type: functional, U-87MG ATCC
How it was run: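 MTT viability. 3–5 × 10^3 cells/well, treated the next day with TRAIL 100 ng/mL plus increasing morusin concentrations for 24 h. 1 mg/mL MTT for 2 h at 37 °C, lysis overnight, OD 570 nm. Living-cell fractions were used for combination index analysis. Mean ± SD, at least three independent experiments.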

[21] = tested on: T98G; experiment: Induction of apoptosis in human T98G cells assessed as increase in cleaved PARP levels at 2.5 uM after 24 hrs by Western blot analysis in presence of TRAIL; type: functional, cell-based; how it was run: as §2
[22] = tested on: U-251; experiment: Effect on DcR2 expression in human U251MG cells upto 25 uM after 24 hrs by Western blot analysis; type: functional, cell-based; how it was run: as §3
[23] = tested on: U373 MG; experiment: Induction of DR5 expression in human U373MG cells after 24 hrs by Western blot analysis; type: functional, cell-based; settings: U-373MG ATCC; how it was run: as §3
[24] = Reduction of PDGFR expression in human U373MG cells at 25 uM after 24 hrs by Western blot analysis; type: functional, cell-based; settings: U-373MG ATCC
How it was run: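 LN18, U87MG, T98G, U251MG and U373MG glioblastoma cells were exposed to morusin for 24 h. Cells were maintained in DMEM, MEM or RPMI with 10% FBS at 37 °C and 5% CO2. Whole-cell lysates were Western blotted for receptor proteins, with β-actin as internal control.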

[25] = Stability in human U87MG cells assessed as compound remaining at 10 uM after 24 hrs; type: ADME, cell-based, U-87MG ATCC; settings: read-out: Stability

Sequence of Signal transducer and activator of transcription 3 (Homo sapiens) (P40763 whole entry): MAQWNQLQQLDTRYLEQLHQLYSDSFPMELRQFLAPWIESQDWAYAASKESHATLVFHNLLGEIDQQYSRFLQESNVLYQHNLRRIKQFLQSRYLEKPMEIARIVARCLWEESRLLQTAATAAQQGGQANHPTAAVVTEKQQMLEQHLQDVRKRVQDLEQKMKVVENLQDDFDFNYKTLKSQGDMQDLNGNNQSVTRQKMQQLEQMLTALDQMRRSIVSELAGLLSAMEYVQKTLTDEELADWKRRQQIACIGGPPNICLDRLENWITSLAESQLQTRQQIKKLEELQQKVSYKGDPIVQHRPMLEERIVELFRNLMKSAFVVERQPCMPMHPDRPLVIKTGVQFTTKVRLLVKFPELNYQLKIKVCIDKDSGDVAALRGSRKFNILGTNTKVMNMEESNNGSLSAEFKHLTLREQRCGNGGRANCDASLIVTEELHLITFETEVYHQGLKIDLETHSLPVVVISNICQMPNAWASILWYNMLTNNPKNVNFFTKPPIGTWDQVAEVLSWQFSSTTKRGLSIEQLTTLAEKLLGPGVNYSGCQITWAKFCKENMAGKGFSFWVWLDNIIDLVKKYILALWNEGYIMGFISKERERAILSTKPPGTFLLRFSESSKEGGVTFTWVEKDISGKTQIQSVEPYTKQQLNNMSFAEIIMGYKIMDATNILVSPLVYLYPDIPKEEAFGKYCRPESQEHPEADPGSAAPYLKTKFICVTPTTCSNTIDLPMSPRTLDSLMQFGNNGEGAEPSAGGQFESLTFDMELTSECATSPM

With `CC(C)=CCc1c(-c2ccc(O)cc2O)oc2c3c(cc(O)c2c1=O)OC(C)(C)C=C3` [MORUSIN] the Activity [1] was “inactive”, the Activity [2] was “Active” and the Activity [3] was “Active”. For the same molecule, the Activity [4] was “inactive”, the Activity [5] was “tde” and the Activity [6] was “Active”. The Activity [7] was “inactive”, the inhibition [8] was “Dose-dependent effect” and the Activity [9] was “inactive”. The inhibition [10] was “tde”, the Activity [11] was “Active” and the Activity [12] was “Active”. For the same molecule, the Activity [13] was “Active”, the Activity [14] was “inactive” and the inhibition [15] was “tde”. The inhibition [16] was “Active”, the Activity [17] was “inactive” and the Activity [18] was “inactive”. The IC50 [19] was 24 µM, the CI [20] was less than 0.8 and the Activity [21] was “Active”. For the same molecule, the Activity [22] was “inactive”, the Activity [23] was “Dose-dependent effect” and the Activity [24] was “Active”. For the same molecule, the remaining at 24 h, 10 µM [25] was greater than 94%.
